Measurements as given in ChEMBL document CHEMBL4145618, “Constraining Endomorphin-1 by β,α-Hybrid Dipeptide/Heterocycle Scaffolds: Identification of a Novel κ-Opioid Receptor Selective Partial Agonist” (J Med Chem, 2018).
Calls of active or inactive are those of the source.

What was measured:
Mu-type opioid receptor [1] = molecular target: T1, Mu-type opioid receptor (Homo sapiens, UniProt P35372); test: Displacement of [3H]DAMGO from human mu opioid receptor expressed in HEK293 cell membranes after 2 hrs by liquid scintillation spectrometry
T1 sequence (P35372 whole entry): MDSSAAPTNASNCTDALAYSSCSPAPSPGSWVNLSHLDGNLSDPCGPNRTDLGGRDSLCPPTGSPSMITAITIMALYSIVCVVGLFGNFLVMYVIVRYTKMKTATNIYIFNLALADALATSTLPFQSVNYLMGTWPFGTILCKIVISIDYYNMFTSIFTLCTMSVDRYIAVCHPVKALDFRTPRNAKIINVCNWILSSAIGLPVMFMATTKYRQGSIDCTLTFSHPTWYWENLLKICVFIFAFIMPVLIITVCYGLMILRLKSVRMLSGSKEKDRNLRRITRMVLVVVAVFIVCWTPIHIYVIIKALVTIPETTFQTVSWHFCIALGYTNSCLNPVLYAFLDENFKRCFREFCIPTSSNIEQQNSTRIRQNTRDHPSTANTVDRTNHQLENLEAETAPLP
Method in brief: (§1)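 Membranes from HEK-293 cells stably expressing human opioid receptors. Radioligands: [3H]DAMGO for MOR, [3H]diprenorphine for DOR, [3H]U69,593 for KOR. Competitor range 10^-12–10^-4 M, 120 min at 25°C, Tris-HCl buffer with 0.3% BSA. Unlabelled ligands defined nonspecific binding. Bound label collected on 0.3% polyethylenimine-presoaked filters and counted by liquid scintillation. Ki from IC50 via Cheng-Prusoff.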

[2] = molecular target: T2, Kappa-type opioid receptor (Homo sapiens, UniProt P41145); test: Displacement of [3H]U69,593 from human kappa opioid receptor expressed in HEK293 cell membranes after 2 hrs by liquid scintillation spectrometry; method in brief: as §1
T2 sequence (P41145 whole entry): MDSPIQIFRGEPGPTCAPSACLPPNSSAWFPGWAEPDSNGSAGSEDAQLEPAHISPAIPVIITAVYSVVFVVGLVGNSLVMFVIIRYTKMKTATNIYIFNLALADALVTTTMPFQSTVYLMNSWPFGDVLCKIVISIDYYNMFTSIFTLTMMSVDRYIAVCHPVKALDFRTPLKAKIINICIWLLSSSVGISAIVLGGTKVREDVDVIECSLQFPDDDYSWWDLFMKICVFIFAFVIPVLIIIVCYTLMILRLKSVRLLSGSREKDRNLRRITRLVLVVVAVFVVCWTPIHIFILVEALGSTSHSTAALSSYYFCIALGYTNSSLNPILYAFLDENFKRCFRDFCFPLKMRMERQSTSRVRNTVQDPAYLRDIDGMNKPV

[3] = molecular target: Delta-type opioid receptor (Homo sapiens, UniProt P41143); test: Displacement of [3H]diprenorphine from human delta opioid receptor expressed in HEK293 cell membranes after 2 hrs by liquid scintillation spectrometry
Delta-type opioid receptor, sequence (P41143 whole entry): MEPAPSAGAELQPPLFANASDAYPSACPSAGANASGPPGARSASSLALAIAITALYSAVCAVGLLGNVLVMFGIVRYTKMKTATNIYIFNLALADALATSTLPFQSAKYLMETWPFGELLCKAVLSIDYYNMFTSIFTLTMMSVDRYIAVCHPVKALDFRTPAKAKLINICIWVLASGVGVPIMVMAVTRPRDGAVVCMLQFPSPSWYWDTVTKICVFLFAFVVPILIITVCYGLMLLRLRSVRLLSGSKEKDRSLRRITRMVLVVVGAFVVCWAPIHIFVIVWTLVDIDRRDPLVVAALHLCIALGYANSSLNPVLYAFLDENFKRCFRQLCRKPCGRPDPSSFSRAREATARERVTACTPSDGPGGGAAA

Mu-type opioid receptor [4] = molecular target: T1, Mu-type opioid receptor; test: Agonist activity at human mu opioid receptor expressed in HEK293 assessed as inhibition forskolin-induced cAMP accumulation at 0.00001 to 100 uM after 15 mins by EIA relative to control; type: functional, cell-based
Method in brief: (§2)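 Whole HEK-293 cells stably expressing human KOR or MOR, in serum-free medium with 0.5 mM IBMX. Cells exposed 15 min at 37°C to 10 µM forskolin, with or without test agent. KOR co-treatment run: U50,488 1 pM–100 µM with or without 1 µM test agent. cAMP measured by enzyme immunoassay.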

[5] = Drug metabolism in mouse serum assessed as compound hydrolysis after 4 hrs by RP-HPLC analysis; type: ADME, cell-free; conditions: read-out: Drug metabolism
Method in brief: (§3)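 Peptides incubated in mouse serum at 37°C for up to 4 h and sampled over time. Enzymatic activity stopped with cold acetonitrile, then centrifuged. Intact peptide in the supernatant quantified by reversed-phase HPLC, with ESI-MS analysis.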

Mu-type opioid receptor [6] = molecular target: T1, Mu-type opioid receptor; test: Agonist activity at human mu opioid receptor expressed in HEK293 assessed as inhibition forskolin-induced cAMP accumulation after 15 mins by EIA; type: functional, cell-based; method in brief: as §2
[7] = molecular target: T2, Kappa-type opioid receptor; test: Agonist activity at human kappa opioid receptor expressed in HEK293 assessed as inhibition forskolin-induced cAMP accumulation after 15 mins by EIA; type: functional, cell-based; method in brief: as §2
[8] = Drug metabolism in mouse serum assessed as compound hydrolysis after 1 hr by RP-HPLC analysis; type: ADME, cell-free; conditions: read-out: Drug metabolism; method in brief: as §3
Mus musculus [9] = test: Antinociceptive activity in CD1 mouse assessed as increase in latency to response at 10 mg/kg, ip measured at 15 mins post dose by tail immersion test; type: functional, organism-based
Method in brief: (§4)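 Mouse warm-water tail immersion at 52 ± 0.5 °C. Control withdrawal latency recorded before dosing; only mice responding within 5 s were used. Vehicle or compound given ip at 10 or 20 mg/kg. Where stated, norBNI 10 mg/kg given 30 min before compound. Test latency taken with 10 s cutoff. MPE% = 100 × (TL − CL)/(10 − CL); n = 6.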

Mus musculus [10] = test: Antinociceptive activity in CD1 mouse assessed as increase in latency to response at 20 mg/kg, ip measured at 15 mins post dose by tail immersion test relative to control; type: functional; method in brief: as §4
Mus musculus [11] = test: Antinociceptive activity in CD1 mouse assessed as increase in latency to response at 20 mg/kg, ip measured at 15 mins post dose in presence of KOR antagonist nor-BNI by tail immersion test; type: functional, organism-based; method in brief: as §4
[12] = molecular target: T2, Kappa-type opioid receptor; test: Agonist activity at human kappa opioid receptor expressed in HEK293 assessed as inhibition forskolin-induced cAMP accumulation at 1 uM after 15 mins in presence of U50,488 by EIA; type: functional, cell-based; method in brief: as §2
[13] = molecular target: T2, Kappa-type opioid receptor; test: Agonist activity at human kappa opioid receptor expressed in HEK293 assessed as inhibition forskolin-induced cAMP accumulation at 0.00001 to 100 uM after 15 mins by cAMP EIA relative to control; type: functional, cell-based; method in brief: as §2
Mus musculus [14] = test: Antinociceptive activity in CD1 mouse assessed as increase in latency to response at 20 mg/kg, ip measured at 30 mins post dose by tail immersion test relative to control; type: functional; method in brief: as §4

Row | Structure (SMILES) | Ki (Mu-type opioid receptor [1]) [µM] | Ki [2] [µM] | Ki [3] [µM] | Emax (Mu-type opioid receptor [4]) [%] | further results
1 | NC(=O)[C@H](Cc1ccccc1)NC(=O)[C@H](Cc1c[nH]c2ccccc12)N1C(=O)O[C@H](CNC(=O)[C@@H](N)Cc2ccc(O)cc2)C1=O | > 100 | > 100 | > 100 | – | –
2 | N[C@@H](Cc1ccc(O)cc1)C(=O)N1CCC[C@H]1C(=O)N[C@@H](Cc1c[nH]c2ccccc12)C(=O)N[C@@H](Cc1ccccc1)C(=O)O | – | – | – | 53 | –
3 | NC(=O)[C@H](Cc1ccccc1)NC(=O)[C@@H](Cc1c[nH]c2ccccc12)N1C(=O)O[C@H](CNC(=O)[C@@H](N)Cc2ccc(O)cc2)C1=O | 0.24 | > 100 | > 100 | 50 | metabolised at 4 h [5]: < 10%; IC50 (Mu-type opioid receptor [6]): 0.016 nM
4 | NC(=O)[C@H](Cc1ccccc1)NC(=O)[C@H](Cc1c[nH]c2ccccc12)N1C(=O)O[C@@H](CNC(=O)[C@@H](N)Cc2ccc(O)cc2)C1=O | > 100 | 0.0098 | > 100 | – | IC50 [7]: 0.00022 µM; metabolised at 1 h [8]: < 5%; Activity (Mus musculus [9]): Active; MPE (Mus musculus [10]): 60%; Activity (Mus musculus [11]): inactive; inhibition [12]: 40%; Emax [13]: 40%; MPE (Mus musculus [14]): 42%
5 | NC(=O)[C@H](Cc1ccccc1)NC(=O)[C@@H](Cc1c[nH]c2ccccc12)N1C(=O)O[C@@H](CNC(=O)[C@@H](N)Cc2ccc(O)cc2)C1=O | > 100 | > 100 | > 100 | – | –
